How the values were obtained:
[1] = target: T1, Voltage-gated L-type calcium channel (Homo sapiens, UniProt Q13936+Q13698+Q01668+O60840); experiment: Binding affinity to diltiazem site of L type calcium channel; assay type: protein assay
How it was run: (§1)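 Selectivity panel of 54 assays (ion channels, GPCRs, monoamine transporters) run at Cerep; Ki determined for hits at 10 µM; human isoform where marked.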

[2] = target: D(4) dopamine receptor (Homo sapiens, UniProt P21917); experiment: Binding affinity to human D4.4 receptor; how it was run: as §1
[3] = target: Histamine H2 receptor (Homo sapiens, UniProt P25021); experiment: Binding affinity to H2 receptor; how it was run: as §1
[4] = target: 5-hydroxytryptamine receptor 7 (Homo sapiens, UniProt P34969); experiment: Binding affinity to human 5HT7 receptor; how it was run: as §1
[5] = tested on: Rattus norvegicus; experiment: Suppression of luteinizing hormone levels to below 0.12 mIU/mL in po dosed castrated Sprague-Dawley rat; assay type: ADME, organism-based; conditions: in vivo
How it was run: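 Male SD rats (200-225 g) castrated under halothane, 14 days recovery, jugular cannulated; basal bleed then single oral dose 5.0, 20, 50 or 100 mg/kg in 0.5% CMC, n = 6/dose; serial plasma LH by coated-tube RIA, detection limit 0.12 mIU/mL; mean ± SEM.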

[6] = target: Type-1 angiotensin II receptor (Homo sapiens, UniProt P30556); experiment: Binding affinity to human AT1 receptor; how it was run: as §1
[7] = target: D(1A) dopamine receptor (Homo sapiens, UniProt P21728); experiment: Binding affinity to human D1 receptor; how it was run: as §1
[8] = Half life in Sprague-Dawley rat at 5 mg/kg, iv or 20 mg/kg, po; assay type: ADME, organism-based; conditions: in vivo
How it was run: (§2)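 Intact male rats with indwelling jugular vein catheters, recovered overnight; single dose 5 mg/kg i.v. (5 mg/mL in 70% PEG400/30% H2O) or 20 mg/kg p.o. (20 mg/mL suspension in 0.5% CMC). Plasma by C18 HPLC, 50-70% ACN gradient in 10 mM ammonium phosphate pH 7, UV 260 nm; noncompartmental parameters; F = AUCp.o./AUCi.v.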

[9] = target: Kappa-type opioid receptor (Homo sapiens, UniProt P41145); experiment: Binding affinity to kappa opiate receptor; how it was run: as §1
[10] = target: Muscarinic acetylcholine receptor M4 (Homo sapiens, UniProt P08173); experiment: Binding affinity to human M4 receptor; how it was run: as §1
[11] = target: T1, Voltage-gated L-type calcium channel; experiment: Binding affinity to DHP site of L type calcium channel; assay type: protein assay; how it was run: as §1
[12] = target: Cytochrome P450 2C19 (Homo sapiens, UniProt P33261); experiment: Inhibition of CYP2C19; assay type: ADME
[13] = target: 5-hydroxytryptamine receptor 2A (Homo sapiens, UniProt P28223); experiment: Binding affinity to human 5HT2A receptor; how it was run: as §1
[14] = Clearance in Sprague-Dawley rat at 5 mg/kg, iv or 20 mg/kg, po; assay type: ADME, organism-based; conditions: in vivo; how it was run: as §2
[15] = target: Adenosine receptor A3 (Homo sapiens, UniProt P0DMS8); experiment: Binding affinity to human A3 receptor; how it was run: as §1
[16] = Inhibition KCl-stimulated calcium channel activity
[17] = target: Substance-P receptor (Homo sapiens, UniProt P25103); experiment: Binding affinity to human NK1 receptor; how it was run: as §1
[18] = target: Mu-type opioid receptor (Homo sapiens, UniProt P35372); experiment: Binding affinity to human mu opiate receptor; how it was run: as §1
[19] = target: T2, Gonadotropin-releasing hormone receptor (Rattus norvegicus, UniProt P30969); experiment: Antagonist activity at rat pituitary GnRH receptor assessed as inhibition of GnRH-stimulated inositol phosphate accumulation; assay type: functional; conditions: in the assay text read “recombinant rat” for “rat pituitary”
How it was run: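 Rat receptor functional assay run against 100 nM GnRH; total inositol phosphate accumulation measured; IC50 with Hill coefficient derived.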

[20] = target: 5-hydroxytryptamine receptor 2C (Homo sapiens, UniProt P28335); experiment: Binding affinity to human 5HT2C receptor; how it was run: as §1
[21] = target: Muscarinic acetylcholine receptor M1 (Homo sapiens, UniProt P11229); experiment: Binding affinity to human M1 receptor; how it was run: as §1
[22] = target: T2, Gonadotropin-releasing hormone receptor; experiment: Binding affinity to rat pituitary GnRH receptor
[23] = target: Sodium-dependent dopamine transporter (Homo sapiens, UniProt Q01959); experiment: Binding affinity to human DA transporter; how it was run: as §1
[24] = target: T1, Voltage-gated L-type calcium channel; experiment: Binding affinity to L type calcium channel; assay type: protein assay; how it was run: as §1
[25] = tested on: Rattus norvegicus; experiment: Suppression of testosterone level to below 0.5 ng/mL castrate level for 12 hrs in po dosed gonad intact Sprague-Dawley rat; assay type: ADME, organism-based; conditions: in vivo
How it was run: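 Single-housed intact male SD rats (300-325 g), jugular cannulated 3 days prior; basal bleed 7:00-7:30 am, then single oral dose 5.0, 25, 50 or 100 mg/kg in 0.5% CMC suspension, n = 6/dose; serial heparinized plasma; testosterone by coated-tube RIA; castrate level <0.5 ng/mL; mean ± SEM.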

[26] = Volume of distribution in Sprague-Dawley rat at 5 mg/kg, iv or 20 mg/kg, po; assay type: ADME, organism-based; conditions: in vivo, read-out: Vdss; how it was run: as §2
[27] = target: Cytochrome P450 3A4 (Homo sapiens, UniProt P08684); experiment: Inhibition of CYP3A4; assay type: ADME
[28] = Oral bioavailability in Sprague-Dawley rat at 5 mg/kg, iv and 20 mg/kg, po; assay type: ADME, organism-based; conditions: in vivo; how it was run: as §2
[29] = target: D(3) dopamine receptor (Homo sapiens, UniProt P35462); experiment: Binding affinity to human D3 receptor; how it was run: as §1
[30] = target: Cytochrome P450 2D6 (Homo sapiens, UniProt P10635); experiment: Inhibition of CYP2D6; assay type: ADME
[31] = target: Sodium-dependent serotonin transporter (Homo sapiens, UniProt P31645); experiment: Binding affinity to human 5HT transporter; how it was run: as §1
[32] = target: Platelet-activating factor receptor (Homo sapiens, UniProt P25105); experiment: Binding affinity to PAF; how it was run: as §1
[33] = target: Sodium-dependent noradrenaline transporter (Homo sapiens, UniProt P23975); experiment: Binding affinity to human NE transporter; how it was run: as §1
[34] = target: Cytochrome P450 1A2 (Homo sapiens, UniProt P05177); experiment: Inhibition of CYP1A2; assay type: ADME
[35] = target: Cytochrome P450 2C9 (Homo sapiens, UniProt P11712); experiment: Inhibition of CYP2C9; assay type: ADME

T2 sequence (P30969 whole entry): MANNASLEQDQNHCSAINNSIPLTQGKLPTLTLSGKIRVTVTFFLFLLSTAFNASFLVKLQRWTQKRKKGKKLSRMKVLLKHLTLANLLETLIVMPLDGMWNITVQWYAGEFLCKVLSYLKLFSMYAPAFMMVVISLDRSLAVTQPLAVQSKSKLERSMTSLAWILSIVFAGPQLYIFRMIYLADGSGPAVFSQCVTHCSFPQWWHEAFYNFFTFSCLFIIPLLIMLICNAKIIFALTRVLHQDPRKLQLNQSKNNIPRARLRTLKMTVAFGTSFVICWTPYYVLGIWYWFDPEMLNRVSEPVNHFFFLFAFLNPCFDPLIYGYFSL
Chain of Sodium-dependent dopamine transporter (Q01959 whole entry): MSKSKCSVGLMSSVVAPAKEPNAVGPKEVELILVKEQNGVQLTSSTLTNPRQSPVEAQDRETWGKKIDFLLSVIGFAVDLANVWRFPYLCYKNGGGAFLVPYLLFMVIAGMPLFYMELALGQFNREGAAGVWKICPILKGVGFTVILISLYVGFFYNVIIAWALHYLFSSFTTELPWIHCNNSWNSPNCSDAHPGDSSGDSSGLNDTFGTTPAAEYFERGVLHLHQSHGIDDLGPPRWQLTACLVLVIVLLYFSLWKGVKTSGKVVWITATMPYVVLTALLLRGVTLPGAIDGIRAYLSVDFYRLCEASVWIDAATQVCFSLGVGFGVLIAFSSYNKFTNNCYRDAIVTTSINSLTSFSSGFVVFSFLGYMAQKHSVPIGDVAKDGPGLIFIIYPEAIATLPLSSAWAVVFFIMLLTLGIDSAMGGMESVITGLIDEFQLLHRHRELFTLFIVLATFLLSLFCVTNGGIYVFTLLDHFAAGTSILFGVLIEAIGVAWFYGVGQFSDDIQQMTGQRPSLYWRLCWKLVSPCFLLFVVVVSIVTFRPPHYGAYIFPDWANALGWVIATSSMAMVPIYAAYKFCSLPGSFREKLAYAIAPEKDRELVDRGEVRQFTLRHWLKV
Chain of D(4) dopamine receptor (P21917 whole entry): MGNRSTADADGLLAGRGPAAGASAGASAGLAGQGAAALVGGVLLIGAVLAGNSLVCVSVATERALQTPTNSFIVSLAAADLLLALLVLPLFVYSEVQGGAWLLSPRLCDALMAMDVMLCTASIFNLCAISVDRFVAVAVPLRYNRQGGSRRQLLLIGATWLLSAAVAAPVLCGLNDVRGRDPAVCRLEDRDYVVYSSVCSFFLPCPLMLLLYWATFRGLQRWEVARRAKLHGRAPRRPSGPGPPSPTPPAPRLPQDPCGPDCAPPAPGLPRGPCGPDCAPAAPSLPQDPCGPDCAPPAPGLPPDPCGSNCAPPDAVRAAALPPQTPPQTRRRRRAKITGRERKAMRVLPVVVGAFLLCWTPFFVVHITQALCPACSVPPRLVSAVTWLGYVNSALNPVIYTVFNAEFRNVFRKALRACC
Chain of Sodium-dependent serotonin transporter (P31645 whole entry): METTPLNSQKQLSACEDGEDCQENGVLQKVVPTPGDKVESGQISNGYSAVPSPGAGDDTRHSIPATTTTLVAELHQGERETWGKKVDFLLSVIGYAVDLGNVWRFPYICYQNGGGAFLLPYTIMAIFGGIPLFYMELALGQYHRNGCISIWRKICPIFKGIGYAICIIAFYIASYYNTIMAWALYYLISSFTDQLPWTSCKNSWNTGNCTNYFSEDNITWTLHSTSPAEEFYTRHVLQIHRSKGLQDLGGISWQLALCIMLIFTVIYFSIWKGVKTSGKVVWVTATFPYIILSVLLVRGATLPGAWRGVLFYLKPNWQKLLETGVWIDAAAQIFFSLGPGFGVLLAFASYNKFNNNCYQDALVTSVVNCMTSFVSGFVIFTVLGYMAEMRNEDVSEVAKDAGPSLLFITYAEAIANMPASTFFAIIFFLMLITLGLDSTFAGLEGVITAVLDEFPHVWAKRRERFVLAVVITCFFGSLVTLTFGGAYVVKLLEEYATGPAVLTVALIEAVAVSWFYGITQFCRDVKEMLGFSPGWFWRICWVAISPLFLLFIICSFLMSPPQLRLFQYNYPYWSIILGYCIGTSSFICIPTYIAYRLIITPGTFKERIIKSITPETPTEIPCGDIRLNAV
Chain of Cytochrome P450 3A4 (P08684 whole entry): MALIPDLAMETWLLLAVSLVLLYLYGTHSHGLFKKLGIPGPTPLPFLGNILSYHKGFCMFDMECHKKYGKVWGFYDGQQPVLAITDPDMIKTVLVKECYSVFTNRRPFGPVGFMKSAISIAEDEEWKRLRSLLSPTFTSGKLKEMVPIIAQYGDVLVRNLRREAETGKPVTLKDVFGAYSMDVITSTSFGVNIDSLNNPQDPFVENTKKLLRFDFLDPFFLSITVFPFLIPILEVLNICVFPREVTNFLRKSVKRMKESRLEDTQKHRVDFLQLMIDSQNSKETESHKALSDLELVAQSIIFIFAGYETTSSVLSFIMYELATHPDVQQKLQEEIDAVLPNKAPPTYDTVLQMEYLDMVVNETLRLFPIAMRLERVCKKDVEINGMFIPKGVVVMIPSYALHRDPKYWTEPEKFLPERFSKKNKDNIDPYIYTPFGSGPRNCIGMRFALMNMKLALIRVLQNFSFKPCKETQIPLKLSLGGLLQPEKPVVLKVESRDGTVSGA
Chain of Sodium-dependent noradrenaline transporter (P23975 whole entry): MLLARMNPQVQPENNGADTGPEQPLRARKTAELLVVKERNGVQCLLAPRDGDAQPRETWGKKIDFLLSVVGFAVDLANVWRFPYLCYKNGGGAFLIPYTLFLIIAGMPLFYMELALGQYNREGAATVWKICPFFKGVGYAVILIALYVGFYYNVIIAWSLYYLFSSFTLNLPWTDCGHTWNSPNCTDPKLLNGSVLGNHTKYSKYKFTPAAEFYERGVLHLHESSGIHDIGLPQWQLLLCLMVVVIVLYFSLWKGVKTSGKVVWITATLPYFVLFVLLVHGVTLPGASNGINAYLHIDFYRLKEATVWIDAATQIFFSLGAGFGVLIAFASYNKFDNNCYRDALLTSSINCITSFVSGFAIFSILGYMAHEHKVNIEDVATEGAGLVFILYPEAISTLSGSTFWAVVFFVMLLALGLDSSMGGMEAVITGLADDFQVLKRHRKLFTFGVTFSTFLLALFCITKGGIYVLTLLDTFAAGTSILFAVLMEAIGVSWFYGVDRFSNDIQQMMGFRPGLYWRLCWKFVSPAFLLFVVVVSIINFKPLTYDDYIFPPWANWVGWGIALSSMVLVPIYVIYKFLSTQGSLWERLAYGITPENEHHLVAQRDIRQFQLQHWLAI
Chain of Substance-P receptor (P25103 whole entry): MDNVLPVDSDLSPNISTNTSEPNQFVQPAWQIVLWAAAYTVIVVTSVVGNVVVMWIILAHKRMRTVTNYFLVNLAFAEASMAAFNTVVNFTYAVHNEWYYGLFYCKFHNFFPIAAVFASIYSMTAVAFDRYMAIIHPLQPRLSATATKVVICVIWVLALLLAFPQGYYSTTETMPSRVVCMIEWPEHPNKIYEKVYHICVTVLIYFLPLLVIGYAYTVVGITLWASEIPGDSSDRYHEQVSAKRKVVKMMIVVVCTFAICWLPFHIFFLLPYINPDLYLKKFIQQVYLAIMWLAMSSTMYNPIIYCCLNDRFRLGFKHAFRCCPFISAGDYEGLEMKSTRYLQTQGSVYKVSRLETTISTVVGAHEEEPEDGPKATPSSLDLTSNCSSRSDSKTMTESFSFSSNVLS
Chain of Muscarinic acetylcholine receptor M4 (P08173 whole entry): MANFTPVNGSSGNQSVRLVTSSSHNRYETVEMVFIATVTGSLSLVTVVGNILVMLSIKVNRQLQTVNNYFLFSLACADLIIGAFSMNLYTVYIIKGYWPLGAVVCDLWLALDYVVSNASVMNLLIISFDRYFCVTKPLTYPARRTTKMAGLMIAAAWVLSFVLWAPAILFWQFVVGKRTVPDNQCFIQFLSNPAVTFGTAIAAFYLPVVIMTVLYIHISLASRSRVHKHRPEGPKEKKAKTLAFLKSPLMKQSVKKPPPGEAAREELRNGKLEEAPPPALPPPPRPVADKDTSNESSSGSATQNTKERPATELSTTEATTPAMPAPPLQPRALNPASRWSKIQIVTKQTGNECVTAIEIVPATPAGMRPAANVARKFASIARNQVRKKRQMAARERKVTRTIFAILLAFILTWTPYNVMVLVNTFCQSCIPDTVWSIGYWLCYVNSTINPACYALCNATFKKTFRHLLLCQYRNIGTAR
Chain of Mu-type opioid receptor (P35372 whole entry): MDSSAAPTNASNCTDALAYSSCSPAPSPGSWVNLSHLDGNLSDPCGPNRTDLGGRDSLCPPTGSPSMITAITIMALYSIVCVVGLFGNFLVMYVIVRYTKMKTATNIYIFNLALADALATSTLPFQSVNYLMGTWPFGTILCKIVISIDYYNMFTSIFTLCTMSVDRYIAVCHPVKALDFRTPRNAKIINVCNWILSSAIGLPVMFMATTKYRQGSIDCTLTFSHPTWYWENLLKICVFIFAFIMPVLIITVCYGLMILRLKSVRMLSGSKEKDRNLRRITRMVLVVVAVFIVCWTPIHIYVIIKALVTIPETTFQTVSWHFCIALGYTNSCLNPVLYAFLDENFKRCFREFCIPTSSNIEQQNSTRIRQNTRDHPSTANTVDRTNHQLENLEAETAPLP
Chain of D(3) dopamine receptor (P35462 whole entry): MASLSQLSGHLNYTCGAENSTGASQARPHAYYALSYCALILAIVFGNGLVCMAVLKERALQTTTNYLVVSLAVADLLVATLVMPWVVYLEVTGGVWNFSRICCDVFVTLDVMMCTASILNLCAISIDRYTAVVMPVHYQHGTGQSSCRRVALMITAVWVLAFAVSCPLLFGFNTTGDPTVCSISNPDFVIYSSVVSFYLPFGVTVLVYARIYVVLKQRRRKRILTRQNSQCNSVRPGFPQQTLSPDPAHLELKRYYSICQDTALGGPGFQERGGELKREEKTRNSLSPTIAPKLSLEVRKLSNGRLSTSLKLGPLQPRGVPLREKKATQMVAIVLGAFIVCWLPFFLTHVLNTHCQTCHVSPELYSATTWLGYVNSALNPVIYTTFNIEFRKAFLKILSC

## COc1nc(NCCCN2CCOCC2)nc(OC)c1NC(=O)c1ccc(Oc2cc3c(cc2C)CCC3(C)C)o1
[1]
  Ki: 0.37 µM
[2]
  Ki: 2.51 µM
[3]
  Ki: 1.22 µM
[4]
  Ki: 1.75 µM
[5]
  Activity: Dose-dependent effect
[6]
  Ki: 3.71 µM
[7]
  Ki: 1.62 µM
[8]
  half-life: 5.1 h
[9]
  Ki: 1.96 µM
[10]
  Ki: 3.68 µM
[11]
  Ki: 0.145 µM
[12]
  IC50: > 30 µM
[13]
  Ki: 0.583 µM
[14]
  clearance: 5.5 mL/min/kg
[15]
  Ki: 0.628 µM
[16]
  IC50: 6.3 µM
[17]
  Ki: 1.25 µM
[18]
  Ki: 1.4 µM
[19]
  IC50: 0.0088 µM
[20]
  Ki: 0.964 µM
[21]
  Ki: 4.12 µM
[22]
  Ki: 0.0004 µM
[23]
  Ki: 1.8 µM
[24]
  Ki: 0.145 µM
[25]
  Activity: Dose-dependent effect
[26]
  Vd: 1.1 L/kg
[27]
  IC50: > 30 µM
[28]
  bioavailability: 26%
[29]
  Ki: 1.18 µM
[30]
  IC50: > 30 µM
[31]
  Ki: 1.43 µM
[32]
  Ki: 1.06 µM
[33]
  Ki: 5.09 µM
[34]
  IC50: > 30 µM
[35]
  IC50: 3 µM
